By pIC50 is commonly meant the negative decadic logarithm of the IC50, by convention in mol/L.

Test [1] is described as follows: Antiproliferative activity against human H441 cells assessed as decrease of hexosaminidase activity after 24 hrs. Conditions: NCI-H441, 24 h. Type of test: functional, cell-based. The gist of the method: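 H441 (NCI-H441) cells in McCoy's 5A with 5% heat-inactivated FBS, gentamicin 50 μg/ml, 37 °C, 5% CO2; 10×10^3 cells/well seeded, attached overnight. Compounds in DMSO (0.1% final) at 1, 10, 25, 100 μM for 24 h. Hexosaminidase substrate in citrate pH 5, 30 min 37 °C, stopped with glycine/EDTA pH 10.4, A405. Triplicate, repeated at least twice; IC50 from linear or exponential fit of concentration vs activity.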

Test [2] has as its system NCI-H441. Briefly: Induction of autophagy in human H441 cells assessed as double-membrane pre-autophagosomal structures containing cell organelles at 1 to 10 uM after 24 hrs by transmission electron microscopic analysis. Type of test: functional, cell-based. The procedure, abridged:
(§1)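 H441 cells exposed 24 h at 1 and 10 μM, then fixed 4 h at room temperature in 0.1 M cacodylate with 4% PFA and 2% glutaraldehyde. Post-fixed in 1% osmium tetroxide 1.5 h, dehydrated through a graded ethanol series, ultrasections stained with Sato's lead. Imaged by transmission electron microscopy at 2500×; untreated cells as controls.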

The test system of test [3] is NCI-H441. Briefly: Induction of autophagy in human H441 cells assessed as large single-walled autophagic vacuoles at 1 to 10 uM after 24 by transmission electron microscopic analysis. Type of test: functional, cell-based. The procedure, abridged: as §1
The test system of test [4] is NCI-H441. Briefly: Induction of autophagy in human H441 cells assessed as peri-nuclear accumulation of cell organelles at 1 to 10 uM after 24 by transmission electron microscopic analysis. Type of test: functional, cell-based. The procedure, abridged:
as §1

The test system of test [5] is NCI-H441. Briefly: Induction of autophagy in human H441 cells assessed as blebbing of nuclear membrane at 1 to 10 uM after 24 by transmission electron microscopic analysis. Type of test: functional, cell-based. The procedure, abridged: as §1
The test system of test [6] is NCI-H441. Briefly: Induction of autophagy in human H441 cells assessed as chromatin condensation at 1 to 10 uM after 24 by transmission electron microscopic analysis. Type of test: functional, cell-based. The gist of the method:
as §1

Test [7] has as its system NCI-H441. Description: Induction of autophagosome formation in human H441 cells at 10 uM after 24 using monodansylcadaverine staining by fluorescent microscopic analysis. Type of test: functional, cell-based. The procedure, abridged:
(§2)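 H441 cells labeled with the autophagic-vacuole marker monodansylcadaverine after treatment and examined by fluorescence microscopy; autophagy inhibition tested with 3-methyladenine.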

For test [8], the system named is NCI-H441. Description: Induction of autophagy in human H441 cells assessed as peri-nuclear accumulation of mitochondria at 1 to 10 uM after 24 by transmission electron microscopic analysis. Type of test: functional. The procedure, abridged: as §1
The test system of test [9] is NCI-H441. Briefly: Induction of autophagosome formation in human H441 cells at 10 uM after 24 using monodansylcadaverine staining by fluorescent microscopic analysis in presence of 3-methyladenine. Type of test: functional, cell-based. The gist of the method: as §2
The next test relates to PC-3. Briefly: Antiproliferative activity against human PC3 cells assessed as decrease of hexosaminidase activity at 1 to 100 uM after 24 to 72 hrs. Type of test: functional, cell-based. The procedure, abridged: (§3)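 Cells kept as for H441 but in RPMI 1640 with 5% heat-inactivated FBS and gentamicin 50 μg/ml; 10×10^3 cells/well seeded, attached overnight. Compounds in DMSO (0.1% final) at 1, 10, 25, 100 μM for 24, 48 and 72 h. Remaining cells read by hexosaminidase activity (substrate in citrate pH 5, 30 min 37 °C, glycine/EDTA pH 10.4 stop, A405) as percent of DMSO control; triplicate, repeated at least twice.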

A further test relates to MIA PaCa-2. Briefly: Antiproliferative activity against human MIAPaCa2 cells assessed as decrease of hexosaminidase activity at 1 to 100 uM after 24 to 72 hrs. Type of test: functional, cell-based. The procedure, abridged:
as §3

In a further test the test system is PANC-1. Briefly: Antiproliferative activity against human PANC1 cells assessed as decrease of hexosaminidase activity at 1 to 100 uM after 24 to 72 hrs. Type of test: functional, cell-based. The procedure, abridged: as §3
The test system of test [10] is NCI-H441. Description: Induction of apoptosis in human H441 cells. Type of test: functional, cell-based.
The test system of test [11] is NCI-H441. Description: Induction of apoptosis in human H441 cells assessed as caspase 3 activation by immunoblotting. Type of test: functional, cell-based. (In general: In western blotting, separated proteins are transferred to a membrane and probed.)
Test [12] has as its system NCI-H441. Briefly: Induction of apoptosis in human H441 cells assessed as caspase 3/7 activation by immunoblotting. Type of test: functional, cell-based.
Test [13] has as its system NCI-H441. Description: Induction of apoptosis in human H441 cells assessed as caspase cleavage by immunoblotting. Type of test: functional, cell-based.

Structures are written as SMILES. pIC50: −log10 of the molar value. The source made the active and inactive calls. No cut-off for these calls is given here.

Turning to `CN(C)c1ccc(/C=C2\CNC/C(=C\c3ccc(N(C)C)cc3)C2=O)cc1`, the pIC50 in [1] is 4.00. As to `O=C(CCC(=O)N1C/C(=C\c2ccccc2F)C(=O)/C(=C/c2ccccc2F)C1)N[C@@H]1[C@@H](O)[C@H](O)[C@@H](CO)O[C@H]1O`, in test [1], the negative logarithm of the IC50 (pIC50) is 4.10. On to `O=C(O)CCC(=O)N1C/C(=C\c2ccccc2F)C(=O)/C(=C/c2ccccc2F)C1`, for which, in [1], the pIC50 is 4.16. As for `O=C1/C(=C/c2ccccc2F)CN(C(=O)c2ccccc2C(=O)O)C/C1=C\c1ccccc1F`, in test [1], the pIC50 is 4.25. For the molecule `O=C(O)/C=C/C(=O)N1C/C(=C\c2ccccc2F)C(=O)/C(=C/c2ccccc2F)C1`, the pIC50 in [1] is 4.54. `O=C1/C(=C/c2ccccc2Br)CNC/C1=C\c1ccccc1Br`: in test [1], the pIC50 is 5.22.

Turning to `O=C1/C(=C/c2ccccc2F)CN(C(=O)C2CCCCC2C(=O)O)C/C1=C\c1ccccc1F` (configuration not stated), the pIC50 in test [1] was 4.26. With `O=C1/C(=C/c2ccccc2F)CNC/C1=C\c1ccccc1F`, the pIC50 in test [1] was 4.36. The result in the test with NCI-H441 [2], in the test with NCI-H441 [3], in the test on NCI-H441 [4], in the test on NCI-H441 [5], with NCI-H441 [7] and with NCI-H441 [8] was Active. Also, the outcome in the test on NCI-H441 [6] and in the test on NCI-H441 [9] was inactive. `CCCCCCCCCCCCCCCC/C=C/C(CC(=O)O)C(=O)N1C/C(=C\c2ccccc2F)C(=O)/C(=C/c2ccccc2F)C1` (configuration not stated): in test [1], the pIC50 was 4.08. In the case of `O=C1/C(=C/c2ccccc2)CNC/C1=C\c1ccccc1`, the pIC50 in [1] was 4.92. On to `O=C(O)CCCC(=O)N1C/C(=C\c2ccccc2F)C(=O)/C(=C/c2ccccc2F)C1`, for which the pIC50 in [1] is 4.22. Turning to `CCCCCCCCCCCCCCCCNC(=O)CCC(=O)N1C/C(=C\c2ccccc2F)C(=O)/C(=C/c2ccccc2F)C1`, the pIC50 in [1] is 4.19. The same measure, in the same setting: the same measure for `O=C1/C(=C/c2ccc(Cl)cc2)CNC/C1=C\c1ccc(Cl)cc1`: 4.06; for `O=CN1C/C(=C\c2ccccc2F)C(=O)/C(=C/c2ccccc2F)C1`: 4.31. With `O=C(CN1C/C(=C\c2ccccc2F)C(=O)/C(=C/c2ccccc2F)C1)NCc1ccc(F)cc1`, the pIC50 in test [1] was 4.34.

Regarding `CCCCCCCCCC/C=C/C(CC(=O)O)C(=O)N1C/C(=C\c2ccccc2F)C(=O)/C(=C/c2ccccc2F)C1` (configuration not stated), in test [1], the pIC50 is 4.24. Regarding `Cc1ccc(S(=O)(=O)N2C/C(=C\c3ccccc3F)C(=O)/C(=C/c3ccccc3F)C2)cc1`, the pIC50 in test [1] was 4.30. As for `CCCCCCCCCCCC/C=C/C(CC(=O)O)C(=O)N1C/C(=C\c2ccccc2F)C(=O)/C(=C/c2ccccc2F)C1` (configuration not stated), the pIC50 in [1] is 4.33. As to `O=C(O)/C=C\C(=O)N1C/C(=C\c2ccccc2Cl)C(=O)/C(=C/c2ccccc2Cl)C1`, the pIC50 in [1] was 6.00. Further, the outcome with PC-3, in the test with MIA PaCa-2, in the test with PANC-1, in the test on NCI-H441 [2], with NCI-H441 [3] and in the test with NCI-H441 [4] was Active. For the same molecule, the result in the test on NCI-H441 [5], with NCI-H441 [7] and with NCI-H441 [8] was Active. The outcome in the test on NCI-H441 [10], in the test on NCI-H441 [11], in the test on NCI-H441 [12], with NCI-H441 [13], in the test on NCI-H441 [6] and in the test on NCI-H441 [9] was inactive. With `O=C1/C(=C/c2cccc(Cl)c2)CNC/C1=C\c1cccc(Cl)c1`, the pIC50 in [1] is 4.30. On the same count and under the same terms, the same measure for `O=C1/C(=C/c2ccccc2[N+](=O)[O-])CNC/C1=C\c1ccccc1[N+](=O)[O-]`: 4.03. On the same count and under the same terms, then `O=C1/C(=C/c2ccc(F)cc2)CNC/C1=C\c1ccc(F)cc1`, with 4.34; and `CC(=O)N1C/C(=C\c2ccccc2F)C(=O)/C(=C/c2ccccc2F)C1`, with 4.27. On the same count and under the same terms, then `O=C1/C(=C/c2ccccc2Cl)CNC/C1=C\c1ccccc1Cl`, with 5.30.

These data come from ChEMBL document CHEMBL1250466, “CLEFMA-an anti-proliferative curcuminoid from structure-activity relationship studies on 3,5-bis(benzylidene)-4-piperidones” (Bioorg Med Chem, 2010).
